Target: T1, Polyunsaturated fatty acid 5-lipoxygenase (Rattus norvegicus, UniProt P12527)
T1 sequence (P12527 whole entry): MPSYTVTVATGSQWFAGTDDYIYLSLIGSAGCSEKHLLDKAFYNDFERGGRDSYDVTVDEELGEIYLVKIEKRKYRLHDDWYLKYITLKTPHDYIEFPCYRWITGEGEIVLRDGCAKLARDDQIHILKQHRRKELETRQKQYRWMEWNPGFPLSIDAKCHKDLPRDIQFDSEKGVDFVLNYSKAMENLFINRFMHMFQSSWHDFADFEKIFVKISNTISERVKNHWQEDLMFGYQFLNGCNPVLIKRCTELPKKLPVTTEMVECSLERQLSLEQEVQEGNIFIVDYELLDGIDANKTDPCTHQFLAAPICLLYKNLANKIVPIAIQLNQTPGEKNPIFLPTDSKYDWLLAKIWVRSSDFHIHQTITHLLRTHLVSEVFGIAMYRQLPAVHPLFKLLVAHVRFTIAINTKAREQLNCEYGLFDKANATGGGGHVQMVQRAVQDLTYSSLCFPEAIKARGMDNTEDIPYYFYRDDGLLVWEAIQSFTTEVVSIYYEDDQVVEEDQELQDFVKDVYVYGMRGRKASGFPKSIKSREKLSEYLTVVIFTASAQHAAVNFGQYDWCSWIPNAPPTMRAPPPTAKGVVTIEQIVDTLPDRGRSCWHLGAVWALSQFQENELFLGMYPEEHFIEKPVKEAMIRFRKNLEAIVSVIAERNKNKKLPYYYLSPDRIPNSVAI
Experiment: Inhibition of 5-lipoxygenase in Wistar rat peritoneal leukocytes
Procedure, shortened: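 Leukocytes (~85% PMNs) were elicited in male Wistar rats (200-300 g) with ip 6% oyster glycogen and harvested 16-20 h later. Cells at 2.5 × 10^6/mL in complete HBSS were tested in triplicate, preincubated with the sample (in DMSO, or CHCl3 evaporated) for 10 min at 37 °C, then given A23187 for 10 min. Supernatant LTB4 was measured by RIA (3H-LTB4 tracer, rabbit antiserum, 18 h, 4 °C).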

IC50: > 200 µM
SMILES: C=C1CCCC(C)C(=O)C(=O)[C@@H]2[C@@H]1CC2(C)C (stereo partly specified) [buddledin B]

From BindingDB's records for doi:10.1021/np990092+ (Peking Union Medical College, 1999)
